PHOSPHO1 inh: PHOSPHO1 (human) inhibition | Q8TCT1 | recombinant PHOSPHO1, absorbance phosphatase assay | inhibition, % at 13.3 µM | 1.1% of 290,000 active | AID 1565; in the data active = inhibition above about 60%
TbHK1 inh: blocks Trypanosoma brucei hexokinase 1 activity | 0.11% of 220,000 active | recombinant TbHK1, G6PDH-coupled NADH A340 | inhibition, % at 10 µM;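 active = inhibition of 50% or more in the single-dose primary screen; inactive = inhibition below 50%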
HKDC1 inh: HKDC1 (human) hexokinase inhibition; Q2TB90; recombinant HKDC1, G6PDH/diaphorase resazurin coupled fluorescence; inhibition, % at 20 µM; 0.16% of 340,000 active; AID 493160;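 active = inhibition above about 35% when tested at 20 µM, limit read from the data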;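 note: plate controls were DMSO wells with enzyme for no effect and DMSO wells lacking enzyme for full effect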
Target sequence (Q2TB90 whole entry, looked up): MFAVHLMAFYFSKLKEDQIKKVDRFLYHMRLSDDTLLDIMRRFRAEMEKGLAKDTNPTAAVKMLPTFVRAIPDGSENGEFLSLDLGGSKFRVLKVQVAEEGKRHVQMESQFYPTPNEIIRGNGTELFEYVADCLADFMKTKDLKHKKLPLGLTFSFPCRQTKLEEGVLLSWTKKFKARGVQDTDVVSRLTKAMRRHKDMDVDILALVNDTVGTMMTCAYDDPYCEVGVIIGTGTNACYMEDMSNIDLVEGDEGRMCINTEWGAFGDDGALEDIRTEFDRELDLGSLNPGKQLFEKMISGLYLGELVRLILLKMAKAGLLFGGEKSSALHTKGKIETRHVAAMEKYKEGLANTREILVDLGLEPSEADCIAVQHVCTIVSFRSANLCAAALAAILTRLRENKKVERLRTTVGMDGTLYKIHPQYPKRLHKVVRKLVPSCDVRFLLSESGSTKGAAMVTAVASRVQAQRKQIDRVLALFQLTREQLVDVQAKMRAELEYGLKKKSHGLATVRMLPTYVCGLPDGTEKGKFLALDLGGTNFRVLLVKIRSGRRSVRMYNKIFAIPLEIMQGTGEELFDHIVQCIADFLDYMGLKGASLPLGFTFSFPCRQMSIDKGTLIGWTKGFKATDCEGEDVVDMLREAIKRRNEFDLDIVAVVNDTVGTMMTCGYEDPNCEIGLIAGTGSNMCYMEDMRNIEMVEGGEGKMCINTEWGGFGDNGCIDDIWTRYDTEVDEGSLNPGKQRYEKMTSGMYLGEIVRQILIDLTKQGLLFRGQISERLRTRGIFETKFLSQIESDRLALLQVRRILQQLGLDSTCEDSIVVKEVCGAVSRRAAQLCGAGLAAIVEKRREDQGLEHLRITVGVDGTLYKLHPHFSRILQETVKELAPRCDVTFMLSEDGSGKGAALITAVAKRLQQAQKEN
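Test system: recombinant HKDC1 (HK5) hexokinase enzyme, produced in-house; Amount: enzyme 5 µg/mL final; Buffer or medium: Tris pH 8.0 buffer with MgCl2, Tween-20, BSA, BME; Reagent: glucose and ATP substrates; Doses: 20 µM test compound, 1% DMSO; Incubation: 90 min reaction incubation at room temperature, dark; Detection: resorufin fluorescence at 613 nm.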
PfGluPho inh: PfG6PD (Plasmodium falciparum) enzyme inhibition. inhibition, % at 20 µM. AID 504690. 0.78% of 350,000 active. PfGluPho enzyme, NADPH resazurin-diaphorase fluorescence;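 active = inhibition reaching at least a set limit at 20 µM in the primary screen, cut at about 59% in these data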;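 note: 0% = DMSO wells with substrate and 100% = DMSO wells lacking glucose-6-phosphate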
EP2 mod: EP2 receptor (human) modulation | P43116 | EP2-expressing cells, cAMP HTRF FRET, PGE2 co-stimulation | induction, % at 25 µM | 0.83% of 260,000 active | AID 940;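 active = compounds whose cAMP rise, as percent of the full-agonist control response, exceeds 60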;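 note: rat C6 glioma line stably carrying human EP2 under a CMV promoter; the protocol text gives 20 µM as final concentration; 100% = response of wells given 1 µM PGE2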
EP2 antag: inhibitors of human EP2 prostaglandin E2 receptor. C6 glioma cells expressing human EP2, cAMP TR-FRET; cells stimulated with saturating PGE2. inhibition, % at 25 µM. 0.52% of 260,000 active. AID 1422;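 active = percent inhibition above 40 after rounding to a whole number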;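 note: rat C6 glioma host cells with rolipram phosphodiesterase inhibitor present; the protocol text gives 20 µM as final concentration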
PfG6PD confirm: PfG6PD inhibition, single-dose confirmed; shares compounds with PfGluPho inh; 34% of 2,400 active; inhibition, % at 20 µM; recombinant PfGluPho, NADPH-diaphorase-resazurin fluorescence;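 active = inhibition of at least 50% at 20 µM in any single replicate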;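 note: 0% = DMSO with substrate and 100% = DMSO lacking glucose-6-phosphate substrate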
Diaphorase 10uM: diaphorase inhibition or oxidation at 10 uM NADPH; shares compounds with PfGluPho inh; diaphorase-coupled resazurin reduction, fluorescence, NADPH 10 uM; inhibition, % at 20 µM; 39% of 820 active; AID 504862;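 active = average inhibition reaching 50% or more with the compound at 20 µM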;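 note: resorufin red fluorescence formed as diaphorase reduces resazurin using NADPH; 0% = DMSO with enzyme and 100% = DMSO without enzyme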
Diaph ctr 30uM: inhibits diaphorase or oxidizes, flagging false PfG6PD hits; Diaphorase/resazurin coupled assay, resorufin fluorescence, 30 uM NADPH; 29% of 820 active; shares compounds with PfGluPho inh; inhibition, % at 20 µM; AID 504863;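 active = inhibition averaging 50% or more, tested at 20 µM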;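 note: 0% = DMSO with enzyme and 100% = DMSO wells lacking diaphorase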
* marks the source's active call; other numbers are inactive results. A selection: hits, their analogues and other compounds. The true share with any hit is near 2.5%.

Results for CNC(=S)N(Cc1cc2cc3c(cc2[nH]c1=O)OCCO3)CC1CCCO1 (stereo not given) ?
EP2 mod: -2; EP2 antag: 7

Results for Cn1cc(CN2CCC(O)(c3ccc(F)cc3)CC2)c2ccccc21 ?
EP2 mod: -102; EP2 antag: 2

Results for CS(=O)(=O)Nn1cnc2ccccc2c1=O ?
PHOSPHO1 inh: -8; TbHK1 inh: 3; HKDC1 inh: -7; PfGluPho inh: -8; EP2 mod: 17; EP2 antag: 8

What do the screens show for `CCCNC(=O)CN1C(=O)COc2ccc(S(=O)(=O)N3CCCCCC3)cc21`?
PHOSPHO1 inh: 40; HKDC1 inh: -6; PfGluPho inh: -6

How did COc1cccc(C2(NC(=O)CCN3C(=O)C4CCCCC4C3=O)CCCC2)c1 (stereo not given) do in these assays?
EP2 mod: -3; EP2 antag: 7

What do the screens show for `CCc1cc2ccc(C)cc2nc1SCC(N)=O`?
EP2 mod: 50; EP2 antag: 13

Results for O=C(Nc1n[nH]c(=S)s1)c1ccco1 ?
PHOSPHO1 inh: 31; HKDC1 inh: -3; PfGluPho inh: 60*; PfG6PD confirm: 37

Results for CC(C)(C)c1cc(CN(CCO)CCO)c(O)c(C(C)(C)C)c1 ?
PHOSPHO1 inh: 32; TbHK1 inh: -2; HKDC1 inh: 5; PfGluPho inh: -11; EP2 mod: 1; EP2 antag: 8

Results for CCC(Sc1ccc2nnc(-c3cccnc3)n2n1)C(=O)OC (stereo not given) ?
PHOSPHO1 inh: 16; TbHK1 inh: -2; HKDC1 inh: -3; PfGluPho inh: -15; EP2 mod: -5; EP2 antag: 9

How did COc1ccc(C(C#N)=C2C=CC(=NO)C=C2)cc1 do in these assays?
PHOSPHO1 inh: -142; TbHK1 inh: -17; HKDC1 inh: 12; PfGluPho inh: 61*; EP2 mod: -10; EP2 antag: 7; PfG6PD confirm: -10

How did CSC1=NS(=O)(=O)c2c(C)nn(C)c2S1 do in these assays?
PHOSPHO1 inh: 90*; TbHK1 inh: 0; HKDC1 inh: -8; PfGluPho inh: 63*; EP2 mod: -59; EP2 antag: 16; PfG6PD confirm: 2

How did O=c1[nH]c2ccc(NS(=O)(=O)c3ccc(Cl)cc3)cc2[nH]1 do in these assays?
PHOSPHO1 inh: 52; TbHK1 inh: 9; HKDC1 inh: 0; PfGluPho inh: 64*; EP2 mod: -7; EP2 antag: 1; PfG6PD confirm: 2

How did Cc1cc(C)c(S(=O)(=O)c2cccc(Br)c2C)c(Cl)n1 do in these assays?
HKDC1 inh: 1; PfGluPho inh: 69*; PfG6PD confirm: 22

Results for CCCSc1nc2sc3c(c2c(=O)[nH]1)CCCC3 ?
EP2 mod: 13; EP2 antag: 11

How did c1ccn2cc(-c3ccc4c(c3)OCCO4)nc2c1 do in these assays?
PHOSPHO1 inh: 2; TbHK1 inh: 1; HKDC1 inh: 5; PfGluPho inh: 27; EP2 mod: -41; EP2 antag: 6

How did CC(C)CN=Cc1c(O)c([N+](=O)[O-])cc2oc3c(c12)CCCC3 do in these assays?
PHOSPHO1 inh: -16; TbHK1 inh: -9; HKDC1 inh: 9; PfGluPho inh: 9; EP2 mod: 46; EP2 antag: 36

How did CCOc1cc(/C=N/O)cc(Br)c1OCc1ccc(Cl)cc1 do in these assays?
PHOSPHO1 inh: 41; TbHK1 inh: 4; HKDC1 inh: -3; PfGluPho inh: 76*; EP2 mod: 24; EP2 antag: 10; PfG6PD confirm: 4

What do the screens show for `CC(C)c1ccccc1-n1c(SCc2cc(=O)oc3ccc4ccccc4c23)nnc1-c1cccnc1`?
PHOSPHO1 inh: -32; TbHK1 inh: -2; HKDC1 inh: 10; PfGluPho inh: 61*; EP2 mod: 19; EP2 antag: 9; PfG6PD confirm: -15

What do the screens show for `COCCn1nnnc1C(C(C)C)N(Cc1ccccc1)Cc1cc2cc(C)c(C)cc2[nH]c1=O` (stereo not given)?
EP2 mod: 54; EP2 antag: 13

What do the screens show for `Brc1ccc2nc(-c3c[nH]c4ccccc34)cn2c1`?
PHOSPHO1 inh: 11; TbHK1 inh: -6; HKDC1 inh: 0; PfGluPho inh: 93*; EP2 mod: -34; EP2 antag: 13; PfG6PD confirm: 32

Results for COc1ccccc1NC(=O)C(C#N)Cc1cc2ccc(C)c(C)c2[nH]c1=O (stereo not given) ?
EP2 mod: -11; EP2 antag: 12

How did COC1=C(N)C(=O)c2nc(C)ccc2C1=O do in these assays?
HKDC1 inh: 32; PfGluPho inh: 109*; PfG6PD confirm: 93*; Diaphorase 10uM: 49; Diaph ctr 30uM: 57*

How did CCC(C)(C)n1nnnc1C(C(C)C)N(Cc1ccco1)Cc1cc2cc(C)ccc2[nH]c1=O (stereo not given) do in these assays?
EP2 mod: 49; EP2 antag: 11

How did Cc1ccc(-n2c(N)c(C(N)=O)sc2=S)c(C)c1 do in these assays?
PHOSPHO1 inh: 88*; TbHK1 inh: -32; HKDC1 inh: -12; PfGluPho inh: 62*; EP2 mod: 24; PfG6PD confirm: 29

How did CC(=O)N1CC[n+]2c(-c3ccc(Cl)cc3Cl)csc21 do in these assays?
PHOSPHO1 inh: -15; TbHK1 inh: 12; HKDC1 inh: -1; PfGluPho inh: 59*; EP2 mod: 12; EP2 antag: 7; PfG6PD confirm: -9

Results for C=CCn1c(N)c(C(=O)NCCC2=CCCCC2)sc1=S ?
PHOSPHO1 inh: 77*; TbHK1 inh: -4; HKDC1 inh: -1; PfGluPho inh: 69*; EP2 mod: 9; EP2 antag: 3; PfG6PD confirm: 29

What do the screens show for `CCCc1nc2cc(NC(=O)c3cnc(C(C)(C)C)nc3)ccc2n1C`?
EP2 mod: -39; EP2 antag: 8

What do the screens show for `Cc1ccc2nc(-c3ccc4c(c3)OCCO4)cn2c1`?
PHOSPHO1 inh: 7; TbHK1 inh: -14; HKDC1 inh: 3; PfGluPho inh: 109*; EP2 mod: -39; EP2 antag: 1; PfG6PD confirm: 58*; Diaphorase 10uM: 74*; Diaph ctr 30uM: 61*

Results for Fc1ccc(C2c3[nH]c4ccccc4c3CCN2CCCn2cccn2)cc1 (stereo not given) ?
PHOSPHO1 inh: 51; TbHK1 inh: -14; HKDC1 inh: 2; PfGluPho inh: 16; EP2 mod: 18; EP2 antag: 6

Compound activity deposited in PubChem BioAssay by several laboratories.
